Data from ChEMBL document CHEMBL4033795, “Design, Synthesis, and Structure-Activity Relationship Study of 2-Oxo-3,4-dihydropyrimido[4,5- d]pyrimidines as New Colony Stimulating Factor 1 Receptor (CSF1R) Kinase Inhibitors” (J Med Chem, 2018).

Assays:
[1] = target: Macrophage colony-stimulating factor 1 receptor (Homo sapiens, UniProt P07333); experiment: Inhibition of recombinant human His-tagged CSF1R cytoplasmic domain (538 to 910 residues) expressed in baculovirus using tyr4 peptide as substrate after 1 hr by FRET-based Z'-Lyte assay
In short: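 Z′-Lyte FRET assay with CSF1R or EGFR and 2 μM Tyr4 peptide substrate in 1× kinase buffer. ATP was supplied as a 100 μM solution, a stock and not the final concentration. Compounds were 3-fold serially diluted in DMSO. Reaction ran 1 h at room temperature, followed by 1 h development and a stop reagent. Phospho-peptide, no-ATP and DMSO controls were included. IC50 by curve fitting; mean of at least three independent experiments.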

[2] = target: Epidermal growth factor receptor (Homo sapiens, UniProt P00533); experiment: Inhibition of recombinant human wild type GST-tagged EGFR cytoplasmic domain (668 to 1210 residues) expressed in baculovirus using tyr4 peptide as substrate after 1 hr by FRET-based Z'-Lyte assay
Sequence of Epidermal growth factor receptor (P00533 whole entry, the tested form may be a part): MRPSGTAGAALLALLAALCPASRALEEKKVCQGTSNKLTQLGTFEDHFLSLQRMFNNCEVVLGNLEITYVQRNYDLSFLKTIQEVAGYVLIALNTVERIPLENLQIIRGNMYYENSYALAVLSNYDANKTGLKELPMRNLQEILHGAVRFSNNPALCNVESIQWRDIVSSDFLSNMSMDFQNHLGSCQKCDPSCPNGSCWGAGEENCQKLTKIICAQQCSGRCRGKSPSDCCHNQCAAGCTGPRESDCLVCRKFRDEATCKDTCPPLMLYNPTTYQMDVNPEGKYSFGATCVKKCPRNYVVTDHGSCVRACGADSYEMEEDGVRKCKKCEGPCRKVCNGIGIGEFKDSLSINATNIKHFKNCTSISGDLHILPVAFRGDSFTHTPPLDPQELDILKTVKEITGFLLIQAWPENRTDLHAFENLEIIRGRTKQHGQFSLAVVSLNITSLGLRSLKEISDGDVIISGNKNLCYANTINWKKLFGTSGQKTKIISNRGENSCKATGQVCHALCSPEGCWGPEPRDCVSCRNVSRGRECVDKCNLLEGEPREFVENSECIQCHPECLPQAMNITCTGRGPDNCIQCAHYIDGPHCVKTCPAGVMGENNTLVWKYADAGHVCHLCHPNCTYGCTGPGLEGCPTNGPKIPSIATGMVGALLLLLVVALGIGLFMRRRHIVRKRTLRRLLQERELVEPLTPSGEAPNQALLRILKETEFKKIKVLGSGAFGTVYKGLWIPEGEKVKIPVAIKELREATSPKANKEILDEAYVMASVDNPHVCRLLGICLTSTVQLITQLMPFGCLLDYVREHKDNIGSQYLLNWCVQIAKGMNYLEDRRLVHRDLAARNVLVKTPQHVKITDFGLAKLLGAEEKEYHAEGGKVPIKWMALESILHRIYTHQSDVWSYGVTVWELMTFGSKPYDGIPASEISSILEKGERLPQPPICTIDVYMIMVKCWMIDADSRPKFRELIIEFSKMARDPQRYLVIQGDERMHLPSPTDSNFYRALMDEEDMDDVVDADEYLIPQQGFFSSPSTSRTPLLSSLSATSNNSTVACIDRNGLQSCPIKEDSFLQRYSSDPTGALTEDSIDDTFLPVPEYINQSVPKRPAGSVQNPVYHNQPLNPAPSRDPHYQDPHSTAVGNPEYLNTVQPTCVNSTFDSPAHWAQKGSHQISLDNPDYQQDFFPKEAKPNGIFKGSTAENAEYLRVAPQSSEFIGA

Sequence of Macrophage colony-stimulating factor 1 receptor (P07333 whole entry, the tested form may be a part): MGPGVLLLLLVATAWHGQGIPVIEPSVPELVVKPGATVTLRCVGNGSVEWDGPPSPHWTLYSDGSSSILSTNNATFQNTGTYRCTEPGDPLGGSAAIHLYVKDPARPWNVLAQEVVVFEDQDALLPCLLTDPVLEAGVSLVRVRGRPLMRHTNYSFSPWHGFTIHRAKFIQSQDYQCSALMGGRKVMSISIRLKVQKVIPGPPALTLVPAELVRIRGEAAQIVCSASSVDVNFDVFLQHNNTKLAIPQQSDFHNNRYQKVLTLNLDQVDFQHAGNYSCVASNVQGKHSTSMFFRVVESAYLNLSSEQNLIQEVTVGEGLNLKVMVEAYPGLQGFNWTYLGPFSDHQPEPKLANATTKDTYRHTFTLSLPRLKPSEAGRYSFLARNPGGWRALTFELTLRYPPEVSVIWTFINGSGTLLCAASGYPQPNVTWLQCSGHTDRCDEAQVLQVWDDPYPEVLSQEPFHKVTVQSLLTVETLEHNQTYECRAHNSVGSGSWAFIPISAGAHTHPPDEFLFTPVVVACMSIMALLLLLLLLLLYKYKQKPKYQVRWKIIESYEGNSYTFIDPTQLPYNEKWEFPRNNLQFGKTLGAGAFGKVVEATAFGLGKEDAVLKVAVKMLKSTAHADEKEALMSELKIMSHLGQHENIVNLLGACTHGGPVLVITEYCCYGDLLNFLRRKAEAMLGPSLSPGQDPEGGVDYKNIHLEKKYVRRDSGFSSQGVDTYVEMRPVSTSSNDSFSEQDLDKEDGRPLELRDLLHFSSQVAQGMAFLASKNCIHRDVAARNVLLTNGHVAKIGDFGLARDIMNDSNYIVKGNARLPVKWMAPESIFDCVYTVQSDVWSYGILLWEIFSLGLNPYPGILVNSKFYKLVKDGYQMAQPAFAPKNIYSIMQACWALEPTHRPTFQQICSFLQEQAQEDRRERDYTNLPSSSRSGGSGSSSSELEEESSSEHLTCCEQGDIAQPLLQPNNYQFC

Row | Compound | IC50 [1] | IC50 [2]
1 | Cc1cc(Nc2ncc3c(n2)N([C@H]2CCN(C(=O)C4CC4)C2)C(=O)N(c2ccccc2Cl)C3)ccc1N1CCN(C)CC1 | 20.7 nM | 28.7 nM
2 | CC(=O)N1CC[C@H](N2C(=O)N(c3ccccc3Cl)Cc3cnc(Nc4ccc(N5CCN(C)CC5)c(C)c4)nc32)C1 | 5.5 nM | 12.1 nM
3 | FC(F)(F)c1ccc(CNc2ccc(Cc3c[nH]c4ncc(Cl)cc34)cn2)cn1 [PEXIDARTINIB] |  | > 10000 nM
4 | CCC(=O)N1CC[C@H](N2C(=O)N(c3cc(OC)ccc3F)Cc3cnc(Nc4ccc(N5CCC6(CCN(C)CC6)CC5)c(C)c4)nc32)C1 | 6.2 nM | 224 nM
5 | CCC(=O)N1CC[C@H](N2C(=O)N(c3cc(OC)ccc3F)Cc3cnc(Nc4ccc(N5CCN(C)CC5)c(CC)c4)nc32)C1 | 10 nM | 518 nM
6 | Cc1cc(Nc2ncc3c(n2)N([C@H]2CCN(C(=O)C4CCCC4)C2)C(=O)N(c2ccccc2Cl)C3)ccc1N1CCN(C)CC1 | 28.4 nM | 25.5 nM
7 | CCC(=O)N1CC[C@@H](N2C(=O)N(c3ccccc3Cl)Cc3cnc(Nc4ccc(N5CCN(C)CC5)c(C)c4)nc32)C1 | 20.9 nM | 23.4 nM
8 | CCC(=O)N1CC[C@H](N2C(=O)N(c3ccccc3OC)Cc3cnc(Nc4ccc(N5CCN(C)CC5)c(C)c4)nc32)C1 | 5.1 nM | 27.4 nM
9 | CCC(=O)N1CC[C@H](N2C(=O)N(c3cc(OC)ccc3F)Cc3cnc(Nc4ccc(N5CCN(C)CC5)cc4OC)nc32)C1 | 30.4 nM | 1600 nM
10 | CCC(=O)N1CC[C@H](N2C(=O)N(c3cccc(OC(F)F)c3)Cc3cnc(Nc4ccc(N5CCN(C)CC5)c(C)c4)nc32)C1 | 28 nM | 257 nM
11 | CCC(=O)N1CC[C@H](N2C(=O)N(c3cc(OC)ccc3F)Cc3cnc(Nc4ccc(N5CCN(C)CC5)c(C(C)C)c4)nc32)C1 | 25.8 nM | 365 nM
12 | CCC(=O)N1CC[C@H](N2C(=O)N(c3ccccc3C)Cc3cnc(Nc4ccc(N5CCN(C)CC5)c(C)c4)nc32)C1 | 5.6 nM | 7.6 nM
13 | CCC(=O)N1CC[C@H](N2C(=O)N(c3cc(OC)ccc3F)Cc3cnc(Nc4ccc(N5CCN(C)CC5)cc4C)nc32)C1 | 20.2 nM | 2500 nM
14 | CCC(=O)N1CC[C@H](N2C(=O)N(c3cc(OC)ccc3F)Cc3cnc(Nc4ccc(N5C[C@@H](C)N(C)[C@@H](C)C5)c(C)c4)nc32)C1 | 7.8 nM | 888 nM
15 | CCC(=O)N1CC[C@H](N2C(=O)N(c3cc(OC)ccc3F)Cc3cnc(Nc4ccc(N5CCN(C)[C@@H](C)C5)c(C)c4)nc32)C1 | 7.2 nM | 715 nM
16 | CCC(=O)N1CC[C@H](N2C(=O)N(c3cc(OC)ccc3F)Cc3cnc(Nc4ccc(N5CCC(N(C)C)CC5)c(C)c4)nc32)C1 | 4.7 nM | 286 nM
17 | CCC(=O)N1CC[C@H](N2C(=O)N(c3ccc(OC)cc3)Cc3cnc(Nc4ccc(N5CCN(C)CC5)c(C)c4)nc32)C1 | 5.8 nM | 153 nM
18 | CCC(=O)N1CC[C@H](N2C(=O)N(c3cc(OC)ccc3F)Cc3cnc(Nc4ccc(N5CCN(C6COC6)CC5)c(C)c4)nc32)C1 | 3.4 nM | 302 nM
19 | CCC(=O)N1CC[C@H](N2C(=O)N(c3cc(OC)ccc3F)Cc3cnc(Nc4ccc(N5CCN(C(C)=O)CC5)c(C)c4)nc32)C1 | 25.9 nM | 148 nM
20 | CCC(=O)N1CC[C@H](N2C(=O)N(c3cc(OC)ccc3F)Cc3cnc(Nc4ccc(N5CCN(C)CC5)c(OC)c4)nc32)C1 | 5.8 nM | 600 nM
21 | CCC(=O)N1CC[C@H](N2C(=O)N(c3cccc(Cl)c3)Cc3cnc(Nc4ccc(N5CCN(C)CC5)c(C)c4)nc32)C1 | 13.2 nM | 144 nM
22 | CCC(=O)N1CC[C@H](N2C(=O)N(c3cc(OC)ccc3F)Cc3cnc(Nc4ccc(N5CCN(C)CC5)cc4)nc32)C1 | 13.6 nM | 1100 nM

Row | Compound | IC50 [1] | IC50 [2]
23 | Cc1cc(Nc2ncc3c(n2)N([C@H]2CCN(C(=O)C4CCCCC4)C2)C(=O)N(c2ccccc2Cl)C3)ccc1N1CCN(C)CC1 | 30.6 nM | 24.9 nM
24 | CCC(=O)N1CC[C@H](N2C(=O)N(c3cc(OC)ccc3F)Cc3cnc(Nc4ccc(N5CCN(C)CC5)c(F)c4)nc32)C1 | 17.1 nM | 1300 nM
25 | C=CC(=O)N1CC[C@H](N2C(=O)N(c3ccccc3Cl)Cc3cnc(Nc4ccc(N5CCN(C)CC5)c(C)c4)nc32)C1 | 30 nM | 0.5 nM
26 | CCC(=O)N1CC[C@H](N2C(=O)N(c3cccc(OC(F)(F)F)c3)Cc3cnc(Nc4ccc(N5CCN(C)CC5)c(C)c4)nc32)C1 | 151 nM | 889 nM
27 | CCC(=O)N1CC[C@H](N2C(=O)N(c3ccc(F)cc3)Cc3cnc(Nc4ccc(N5CCN(C)CC5)c(C)c4)nc32)C1 | 18.1 nM | 71.6 nM
28 | CCC(=O)N1CC[C@H](N2C(=O)N(c3ccc(C)cc3)Cc3cnc(Nc4ccc(N5CCN(C)CC5)c(C)c4)nc32)C1 | 20.6 nM | 377 nM
29 | CCC(=O)N1CC[C@H](N2C(=O)N(c3cc(OC)ccc3F)Cc3cnc(Nc4ccc(N5CCOCC5)c(C)c4)nc32)C1 | 25.2 nM | 626 nM
30 | Cc1cc(Nc2ncc3c(n2)N([C@H]2CCN(C(=O)CC(C)C)C2)C(=O)N(c2ccccc2Cl)C3)ccc1N1CCN(C)CC1 | 10.3 nM | 22.2 nM
31 | Cc1cc(Nc2ncc3c(n2)N([C@H]2CCN(C(=O)C(C)(C)C)C2)C(=O)N(c2ccccc2Cl)C3)ccc1N1CCN(C)CC1 | 20.1 nM | 29.4 nM
32 | Cc1cc(Nc2ncc3c(n2)N([C@H]2CCN(C(=O)CO)C2)C(=O)N(c2ccccc2Cl)C3)ccc1N1CCN(C)CC1 | 20 nM | 7 nM
33 | CCC(=O)N1CC[C@H](N2C(=O)N(c3cc(OC)ccc3F)Cc3cnc(Nc4ccc(N5CCC6(CCN(C)C6)C5)c(C)c4)nc32)C1 (stereo not given in full) | 6.8 nM | 296 nM
34 | CCC(=O)N1CC[C@H](N2C(=O)N(c3ccc(Cl)cc3)Cc3cnc(Nc4ccc(N5CCN(C)CC5)c(C)c4)nc32)C1 | 14.8 nM | 383 nM
35 | Cc1cc(Nc2ncc3c(n2)N([C@H]2CCN(C(=O)CN(C)C)C2)C(=O)N(c2ccccc2Cl)C3)ccc1N1CCN(C)CC1 | 22.7 nM | 26.6 nM
36 | CCC(=O)N1CC[C@H](N2C(=O)N(c3cccc(C)c3)Cc3cnc(Nc4ccc(N5CCN(C)CC5)c(C)c4)nc32)C1 | 16.4 nM | 365 nM
37 | Cc1cc(Nc2ncc3c(n2)N([C@H]2CCN(C(=O)C(C)C)C2)C(=O)N(c2ccccc2Cl)C3)ccc1N1CCN(C)CC1 | 6.7 nM | 8.5 nM
38 | CCC(=O)N1CC[C@H](N2C(=O)N(c3ccccc3Cl)Cc3cnc(Nc4ccc(N5CCN(C)CC5)c(C)c4)nc32)C1 | 5 nM | 15.7 nM
39 | CCC(=O)N1CC[C@H](N2C(=O)N(c3cccc(F)c3)Cc3cnc(Nc4ccc(N5CCN(C)CC5)c(C)c4)nc32)C1 | 15.2 nM | 35.8 nM
40 | CCCC(=O)N1CC[C@H](N2C(=O)N(c3ccccc3Cl)Cc3cnc(Nc4ccc(N5CCN(C)CC5)c(C)c4)nc32)C1 | 10.1 nM | 28.9 nM
41 | CCC(=O)N1CC[C@H](N2C(=O)N(c3ccccc3F)Cc3cnc(Nc4ccc(N5CCN(C)CC5)c(C)c4)nc32)C1 | 5.2 nM | 17.6 nM
42 | CCC(=O)N1CC[C@H](N2C(=O)N(c3cc(OC)ccc3F)Cc3cnc(Nc4ccc(N5CCN(C)CC5)c(Cl)c4)nc32)C1 | 14.8 nM | 1200 nM
43 | CCC(=O)N1CC[C@H](N2C(=O)N(c3cc(OC)ccc3F)Cc3cnc(Nc4ccc(N5CCN(C)CC5)c(C(F)(F)F)c4)nc32)C1 | 31.9 nM | 3400 nM
